SENP7 block – SENP7 protease inhibitors, primary screen, biochemical, luminescence, uHTS; recombinant SENP7, Z-RLRGG-aminoluciferin luminescence, 40 min; hit rate 1.5% among 330,000; AID 434973, 2010; inhibition, % at 5 µM; Sentrin-specific protease 7 (Homo sapiens), Q9BQF6;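 active = inhibition above about 50% at the single test dose, limit read from the data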;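 also: plate controls were DMSO with enzyme for no effect and no enzyme buffer wells for full effect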
SENP8 block-1 – human SENP8 protease inhibitors, primary screen, biochemical, fluorescence, Nedd8 protein substrate, uHTS; AID 602440, 2012; inhibition, % at 20 µM; Sentrin-specific protease 8 (Homo sapiens), Q96LD8; hit rate 0.64% among 360,000; recombinant SENP8; in the data active = inhibition mostly above about 40%, no sharp cut-off; inactive = mostly below about 27%
SENP1 FRET inh – human SENP1 catalytic domain inhibitors, primary screen, biochemical, FRET, uHTS. hit rate 0.21% among 360,000. inhibition, % at 10 µM. AID 624204, 2012. recombinant SENP1 catalytic domain, CyPet-SUMO1-YPet FRET cleavage;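 active = inhibition at least 30% at 10 µM, raw YFP signal under a set limit, fluorescence ratio 0.5 to 1.5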;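 also: 0% = enzyme with DMSO and 100% = no enzyme wells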
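Controls: no-enzyme wells low, DMSO-plus-enzyme wells high control. Test system: human recombinant His6-tagged SENP1 catalytic domain enzyme. Reagent: SFCypet-SUMO1-SFYpet FRET protein substrate, 25 nM final. Doses: one dose per compound, 10 µM, 0.5% DMSO. Detection: FRET, CFP and YFP emission. Timing: 50 min reaction at room temperature.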
SENP8 block-2 – SENP8 protease inhibitors, primary screen, biochemical, luminescence; purified SENP8, Z-RLRGG-aminoluciferin cleavage; hit rate 1.2% among 330,000; AID 2540, 2010; Sentrin-specific protease 8 (Homo sapiens), Q96LD8; inhibition, % at 10 µM; in the data active = inhibition above about 50%
SENP6 block – SENP6 protease inhibitors, primary screen, biochemical, luminescence, uHTS | Sentrin-specific protease 6 (Homo sapiens), Q9GZR1 | Recombinant SENP6 catalytic domain, aminoluciferin luminescence | inhibition, % at 10 µM | hit rate 1.8% among 330,000 | AID 2599, 2010;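 active = inhibition above about 50% at the single tested dose, limit read from the data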;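 also: plate controls were DMSO wells with enzyme for no effect and DMSO wells lacking enzyme for full effect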
HSP90 refold inh – HSP90 inhibitors, primary screen, cell lysate, luminescence. AID 1789, 2009. Rabbit reticulocyte lysate, luciferase refolding luminescence, 3 h. hit rate 0.91% among 290,000. inhibition, % at 5.6 µM. Heat shock protein HSP 90 (rabbit reticulocyte lysate; luciferase refolding);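 active = inhibition above the screen-wide mean plus 3 SD, computed separately per campaign, cut at about 16% in these data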;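 also: 0% = DMSO wells and 100% = 60 µM geldanamycin wells; inhibitors lower the luminescence because luciferase stays unfolded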
HSP90 inh confirm – HSP90 inhibitors, confirmation, cell lysate, luminescence; AID 1846, 2009; inhibition, % at 5.9 µM; shares compounds with HSP90 refold inh; rabbit reticulocyte lysate, luciferase refolding luminescence, 3 h; hit rate 64% among 2,300; in the data active = inhibition above about 18%;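 also: 0% = vehicle wells and 100% = reference inhibitor wells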
luciferase ctr – firefly luciferase inhibitors, HSP90 counter-screen, confirmation, artefact control for HSP90 inhibitor project, biochemical, luminescence, triplicate | shares compounds with HSP90 refold inh | AID 1847, 2009 | hit rate 48% among 2,300 | purified native firefly luciferase | inhibition, % at 5.9 µM;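 active = inhibition above the mean inhibition of all tested sample wells plus 3 SD, cut at about 10% in these data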;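 also: 0% = DMSO with luciferase and 100% = wells lacking luciferase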
Target sequence (P08659 whole entry, looked up): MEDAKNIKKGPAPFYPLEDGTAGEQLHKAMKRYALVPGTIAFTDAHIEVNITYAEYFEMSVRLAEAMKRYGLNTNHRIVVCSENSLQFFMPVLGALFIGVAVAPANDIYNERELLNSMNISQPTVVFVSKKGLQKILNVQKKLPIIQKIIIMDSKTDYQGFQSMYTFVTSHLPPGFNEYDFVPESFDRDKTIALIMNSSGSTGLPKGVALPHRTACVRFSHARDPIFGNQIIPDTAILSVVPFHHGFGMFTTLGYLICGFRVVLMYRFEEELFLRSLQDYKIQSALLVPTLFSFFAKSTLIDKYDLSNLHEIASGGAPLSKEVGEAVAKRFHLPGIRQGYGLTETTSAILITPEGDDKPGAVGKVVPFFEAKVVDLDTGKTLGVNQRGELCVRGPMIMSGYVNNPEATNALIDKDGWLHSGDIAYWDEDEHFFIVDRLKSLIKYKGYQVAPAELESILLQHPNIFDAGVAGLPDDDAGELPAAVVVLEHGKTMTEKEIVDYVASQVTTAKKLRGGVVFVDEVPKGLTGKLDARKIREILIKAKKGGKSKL
SENP8 confirm – SENP8 protease inhibitors, retest, confirmation, biochemical, luminescence, single concentration | inhibition, % at 12.5 µM | shares compounds with SENP7 block | hit rate 40% among 6,200 | Recombinant SENP8, Z-RLRGG-aminoluciferin luminescence, 60 min;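 active = mean inhibition across replicates above about 50%, limit read from the data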
SENP6 conf – SENP6 protease inhibitors, confirmation, biochemical, luminescence, single concentration | shares compounds with SENP7 block | inhibition, % at 12.5 µM | AID 488915, 2010 | recombinant SENP6, Z-RLRGG-aminoluciferin luminescence | hit rate 58% among 6,200
SENP7 conf – SENP7 protease inhibitors, retest, confirmation, biochemical, luminescence, single concentration. shares compounds with SENP7 block. recombinant SENP7, Z-RLRGG-aminoluciferin luminescence, 40 min. inhibition, % at 12.5 µM. hit rate 69% among 6,200. AID 488917, 2010
Casp3 select – caspase-3 protease inhibitors, confirmation, selectivity assay for SENP inhibitor project, biochemical, single concentration. shares compounds with SENP7 block. purified caspase-3, Z-DEVD-aminoluciferin luminescence, 60 min. inhibition, % at 12.5 µM. hit rate 60% among 6,200;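 active = mean inhibition above about 50%, limit read from the data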;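 also: plate controls were enzyme with DMSO for no effect and wells without caspase-3 for full effect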
Luc interf – luminescence interference (SENP counter-screen). shares compounds with SENP7 block. Pre-incubated SENP8/Z-RLRGG-aminoluciferin, luciferase luminescence interference. inhibition, % at 12.5 µM. hit rate 39% among 6,200;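 active = mean inhibition above about 50% when retested at one dose, limit read from the data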;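 also: plate controls were DMSO wells with completed reaction for no effect and substrate without enzyme for full effect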
* marks the source's active call; other numbers are inactive results. Compounds with a hit are over-represented: about 2.9% of the library has one in this group of screens.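 The calls were made as follows, unless noted: active = mean inhibition above about 50% in the one-dose retest (limit read from the data); inactive = the rest.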

Screening Cc1nc(Nc2nc3ccccc3o2)nc2c1CCC2 returned SENP7 block 72*, SENP8 block-1 13, SENP1 FRET inh 1, SENP8 block-2 39, SENP6 block 77*, HSP90 refold inh 17*, HSP90 inh confirm 50*, luciferase ctr 43*, SENP8 confirm 33, SENP6 conf 60*, SENP7 conf 86*, Casp3 select 75* and Luc interf 8.
`C[C@@H]1CN([C@H](C)CO)C(=O)CCCn2nncc2CO[C@H]1CN(C)C(=O)c1ccccc1` gave SENP8 block-1 1 and SENP1 FRET inh -1.
CCn1c(=O)c2sccc2n2c(CCCC(=O)NCc3cccnc3)nnc12 was read as SENP7 block 1, SENP8 block-1 13, SENP1 FRET inh 1, SENP8 block-2 5, SENP6 block 6 and HSP90 refold inh -7.
`O=C(O)c1cc(-c2ccc3ccccc3n2)nc2ccccc12` gave SENP7 block 6, SENP8 block-1 -3, SENP1 FRET inh 2, SENP8 block-2 7, SENP6 block 32 and HSP90 refold inh 10.
`COc1cccc(NC(=O)c2ccc3c(c2)OCO3)c1` gave SENP7 block 96*, SENP8 block-1 29, SENP1 FRET inh 0, SENP8 block-2 88*, SENP6 block 93*, HSP90 refold inh 29*, HSP90 inh confirm 20*, luciferase ctr 4, SENP8 confirm -1, SENP6 conf 90*, SENP7 conf 100*, Casp3 select 95* and Luc interf 90*.
`COc1ccc2nc(NC(=O)c3ccccc3F)sc2c1` gave SENP7 block 93*, SENP8 block-1 -96, SENP1 FRET inh 0, SENP8 block-2 83*, SENP6 block 87*, HSP90 refold inh 18*, HSP90 inh confirm 38*, luciferase ctr 31*, SENP8 confirm 75*, SENP6 conf 85*, SENP7 conf 98*, Casp3 select 87* and Luc interf 29.
`O=C(OC1C2C=CC1C1C(=O)NC21)c1ccccc1` (centres undefined) gave SENP8 block-1 -4 and SENP1 FRET inh 0.
Screening CCN1C[C@@H]2[C@@H]3C(=O)N(Cc4ccccc4)C(=O)[C@@H]3[C@](C)(C1=O)N2C(=O)c1ccc(Cl)c(Cl)c1 returned SENP8 block-1 10 and SENP1 FRET inh -1.
Screening COc1ccc(-c2nsc3c(N4CCCCC4)ncnc23)cc1 returned SENP7 block 95*, SENP8 block-1 -257, SENP1 FRET inh 3, SENP8 block-2 92*, SENP6 block 67*, HSP90 refold inh 61*, HSP90 inh confirm 82*, luciferase ctr 63*, SENP8 confirm 0, SENP6 conf 5, SENP7 conf 0, Casp3 select 2 and Luc interf 16.
For CCOc1ccc(-c2cn3ccccc3n2)cc1 the results were SENP7 block 72*, SENP8 block-1 -410, SENP1 FRET inh -3, SENP8 block-2 66*, SENP6 block 49, HSP90 refold inh 27*, HSP90 inh confirm 64*, luciferase ctr 47*, SENP8 confirm 86*, SENP6 conf 85*, SENP7 conf 96*, Casp3 select 90* and Luc interf 84*.
For O=C(Nc1ccc2c(c1)OCCO2)c1ccccc1 the results were SENP7 block 79*, SENP8 block-1 5, SENP1 FRET inh 2, SENP8 block-2 61*, SENP6 block 68*, HSP90 refold inh 24*, HSP90 inh confirm 27*, luciferase ctr 17*, SENP8 confirm 4, SENP6 conf 61*, SENP7 conf 90*, Casp3 select 87* and Luc interf 68*.
Screening Cc1nn(-c2ccccc2Cl)c(Cl)c1/C=N/Nc1cccc(C(=O)O)c1 returned SENP7 block 95*, SENP8 block-1 -7, SENP1 FRET inh 3, SENP8 block-2 97*, SENP6 block 97*, HSP90 refold inh 33*, HSP90 inh confirm 61*, luciferase ctr 77*, SENP8 confirm 99*, SENP6 conf 101*, SENP7 conf 103*, Casp3 select 91* and Luc interf 98*.
For COc1ccc(-c2cc(C(=O)Nc3cccc(O)c3)no2)cc1 the results were SENP7 block 99*, SENP8 block-1 12, SENP1 FRET inh 1, SENP8 block-2 93*, SENP6 block 97*, HSP90 refold inh 31*, HSP90 inh confirm 70*, luciferase ctr 54*, SENP8 confirm 93*, SENP6 conf 94*, SENP7 conf 101*, Casp3 select 95* and Luc interf 57*.

Screens deposited in PubChem by several laboratories.
